# Measurements reported in ChEMBL document CHEMBL1157468, “Design, synthesis, and testing of non-nephrotoxic desazadesferrithiocin polyether analogues” (J Med Chem, 2008).
# Experiments:
# Rattus norvegicus [1] = experiment: Iron-clearing efficiency in non-iron-overloaded Sprague-Dawley rat at 300 umol/kg, po after 24 hrs relative to control; assay type: functional
# Summary of the method: (§1)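 Male Sprague–Dawley rats (400–450 g), not iron-loaded and bile duct-cannulated, got one dose of 50, 150 or 300 µmol/kg po, or 300 µmol/kg sc. Vehicle was water or the monosodium salt. Bile was collected every 3 h for 24 h and urine at 24 h. Iron was measured by atomic absorption. Efficiency was treated minus control iron excretion, divided by theoretical output (2:1 ligand:iron), as a percent; mean ± SEM.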
# Rattus norvegicus [2] = experiment: Iron-clearing efficiency in non-iron-overloaded Sprague-Dawley rat at 150 umol/kg, po after 24 hrs relative to control; assay type: functional; summary of the method: as §1
# Rattus norvegicus [3] = experiment: Iron-clearing efficiency in non-iron-overloaded Sprague-Dawley rat at 50 umol/kg, po after 24 hrs relative to control; assay type: functional; summary of the method: as §1
# Rattus norvegicus [4] = experiment: Iron-clearing efficiency in non-iron-overloaded Sprague-Dawley rat bile assessed as iron excretion at 300 umol/kg, po; assay type: functional; summary of the method: as §1
# Rattus norvegicus [5] = experiment: Iron-clearing efficiency in non-iron-overloaded Sprague-Dawley rat bile assessed as iron excretion at 150 umol/kg, po; assay type: functional; summary of the method: as §1
# Rattus norvegicus [6] = experiment: Iron-clearing efficiency in non-iron-overloaded Sprague-Dawley rat bile assessed as iron excretion at 50 umol/kg, po; assay type: functional; summary of the method: as §1
# Rattus norvegicus [7] = experiment: Iron-clearing efficiency in non-iron-overloaded Sprague-Dawley rat at 300 umol/kg, sc after 24 hrs relative to control; assay type: functional; summary of the method: as §1
# Sapajus apella [8] = experiment: Iron-clearing efficiency in iron-overloaded Cebus apella at 150 umol/kg, po after 2 days relative to control; assay type: functional
# Summary of the method: (§2)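 Monkeys (Cebus apella, 3.5–4 kg) were iron-loaded to about 500 mg Fe/kg with iv iron dextran and rested at least 60 days. They then got one 150 µmol/kg dose, po or sc. Feces and urine were collected every 24 h from 4 days before to 5 days after dosing, and iron was measured by flame atomic absorption. Efficiency was the 2-day post-drug iron minus the 4-day pre-drug baseline, divided by theoretical output (2:1 ligand:iron); mean ± SEM.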
# Sapajus apella [9] = experiment: Iron-clearing efficiency in iron-overloaded Cebus apella at 150 umol/kg, sc after 2 days relative to control; assay type: functional; summary of the method: as §2
# Rattus norvegicus [10] = experiment: Toxicity in non-iron-overloaded Sprague-Dawley rat assessed as survival at 384 umol/kg/day, po after 10 days by non-renal perfusion protocol; assay type: organism-based; conditions: in vivo, 240 h
# Summary of the method: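 Non-iron-loaded male Sprague–Dawley rats (250–300 g) were fasted overnight and gavaged po once daily for 10 days at 384 µmol/kg/day. They were fed about 3 h postdose with 5 h food access, then fasted again. Survival was followed over the exposure. Euthanasia was 24 h after the last dose, with extensive tissue histopathology.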
# Rattus norvegicus [11] = experiment: Nephrotoxicity in Sprague-Dawley rat assessed as heavy vacuolized renal tubules at […] for 7 days by renal perfusion studies; assay type: toxicity, organism-based; conditions: in vivo, 168 h, in the assay text read “237 umol/kg” for “273 umol/kg”
# Summary of the method: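 Male Sprague–Dawley rats (200–250 g), fasted overnight, got 237 µmol/kg/dose po twice daily (474 µmol/kg/day) for 7 days and were fed about 3 h post-drug. Untreated age-matched rats were controls. One day post-drug, under pentobarbital, kidneys were perfusion-fixed with glutaraldehyde in Tyrode's buffer and embedded in TAAB. 500 nm sections were stained with toluidine blue and examined by light microscopy at 400×.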
# Liver [12] = experiment: Biodistribution in Sprague-Dawley rat liver assessed per gram tissue wet weight at 300 umol/kg, sc after 1 hr; assay type: ADME, organism-based; conditions: in vivo
# Liver [13] = experiment: Biodistribution in Sprague-Dawley rat liver assessed per gram tissue wet weight at 300 umol/kg, po after 1 hr; assay type: ADME, organism-based; conditions: in vivo
# Summary of the method: (§3)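 Male Sprague–Dawley rats (250–350 g) got one 300 µmol/kg dose, po or sc. Vehicle was water or the monosodium salt (free acid plus 1 equiv NaOH). Three rats per time point were euthanized by CO2 at 1, 2 or 4 h. Plasma came from citrated cardiac blood; liver, kidney, heart and pancreas were removed. Drug levels were measured by HPLC with UV detection at 310 nm against linear calibration curves (detection limit 0.25 µM).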
# Liver [14] = experiment: Biodistribution in Sprague-Dawley rat liver assessed per gram tissue wet weight at 300 umol/kg, sc after 2 hrs; assay type: ADME, organism-based; conditions: in vivo
# Liver [15] = experiment: Biodistribution in Sprague-Dawley rat liver assessed per gram tissue wet weight at 300 umol/kg, po after 2 hrs; assay type: ADME, organism-based; conditions: in vivo; summary of the method: as §3
# Liver [16] = experiment: Biodistribution in Sprague-Dawley rat liver assessed per gram tissue wet weight at 300 umol/kg, sc after 4 hrs; assay type: ADME, organism-based; conditions: in vivo
# Liver [17] = experiment: Biodistribution in Sprague-Dawley rat liver assessed per gram tissue wet weight at 300 umol/kg, po after 4 hrs; assay type: ADME, organism-based; conditions: in vivo; summary of the method: as §3
# Kidney [18] = experiment: Biodistribution in Sprague-Dawley rat kidney assessed per gram tissue wet weight at 300 umol/kg, sc after 1 hr; assay type: ADME, organism-based; conditions: in vivo
# Kidney [19] = experiment: Biodistribution in Sprague-Dawley rat kidney assessed per gram tissue wet weight at 300 umol/kg, po after 1 hr; assay type: ADME, organism-based; conditions: in vivo; summary of the method: as §3
# Kidney [20] = experiment: Biodistribution in Sprague-Dawley rat kidney assessed per gram tissue wet weight at 300 umol/kg, sc after 2 hrs; assay type: ADME, organism-based; conditions: in vivo
# Kidney [21] = experiment: Biodistribution in Sprague-Dawley rat kidney assessed per gram tissue wet weight at 300 umol/kg, po after 2 hrs; assay type: ADME, organism-based; conditions: in vivo; summary of the method: as §3
# Kidney [22] = experiment: Biodistribution in Sprague-Dawley rat kidney assessed per gram tissue wet weight at 300 umol/kg, sc after 4 hrs; assay type: ADME, organism-based; conditions: in vivo
# Kidney [23] = experiment: Biodistribution in Sprague-Dawley rat kidney assessed per gram tissue wet weight at 300 umol/kg, po after 4 hrs; assay type: ADME, organism-based; conditions: in vivo; summary of the method: as §3
# Heart [24] = experiment: Biodistribution in Sprague-Dawley rat heart assessed per gram tissue wet weight at 300 umol/kg, sc after 1 hr; assay type: ADME, organism-based; conditions: in vivo
# Heart [25] = experiment: Biodistribution in Sprague-Dawley rat heart assessed per gram tissue wet weight at 300 umol/kg, po after 1 hr; assay type: ADME, organism-based; conditions: in vivo; summary of the method: as §3
# Heart [26] = experiment: Biodistribution in Sprague-Dawley rat heart assessed per gram tissue wet weight at 300 umol/kg, sc after 2 hrs; assay type: ADME, organism-based; conditions: in vivo
# Heart [27] = experiment: Biodistribution in Sprague-Dawley rat heart assessed per gram tissue wet weight at 300 umol/kg, po after 2 hrs; assay type: ADME, organism-based; conditions: in vivo; summary of the method: as §3
# Heart [28] = experiment: Biodistribution in Sprague-Dawley rat heart assessed per gram tissue wet weight at 300 umol/kg, sc after 4 hrs; assay type: ADME, organism-based; conditions: in vivo
# Pancreas [29] = experiment: Biodistribution in Sprague-Dawley rat pancreas assessed per gram tissue wet weight at 300 umol/kg, sc after 1 hr; assay type: ADME, organism-based; conditions: in vivo
# Pancreas [30] = experiment: Biodistribution in Sprague-Dawley rat pancreas assessed per gram tissue wet weight at 300 umol/kg, po after 1 hr; assay type: ADME, organism-based; conditions: in vivo; summary of the method: as §3
# Pancreas [31] = experiment: Biodistribution in Sprague-Dawley rat pancreas assessed per gram tissue wet weight at 300 umol/kg, sc after 2 hrs; assay type: ADME, organism-based; conditions: in vivo
# Pancreas [32] = experiment: Biodistribution in Sprague-Dawley rat pancreas assessed per gram tissue wet weight at 300 umol/kg, po after 2 hrs; assay type: ADME, organism-based; conditions: in vivo; summary of the method: as §3
# Pancreas [33] = experiment: Biodistribution in Sprague-Dawley rat pancreas assessed per gram tissue wet weight at 300 umol/kg, sc after 4 hrs; assay type: ADME, organism-based; conditions: in vivo
# Plasma [34] = experiment: Biodistribution in Sprague-Dawley rat plasma at 300 umol/kg, sc after 1 hr; assay type: ADME, organism-based; conditions: in vivo
# Plasma [35] = experiment: Biodistribution in Sprague-Dawley rat plasma at 300 umol/kg, po after 1 hr; assay type: ADME, organism-based; conditions: in vivo; summary of the method: as §3
# Plasma [36] = experiment: Biodistribution in Sprague-Dawley rat plasma at 300 umol/kg, sc after 2 hrs; assay type: ADME, organism-based; conditions: in vivo
# Plasma [37] = experiment: Biodistribution in Sprague-Dawley rat plasma at 300 umol/kg, po after 2 hrs; assay type: ADME, organism-based; conditions: in vivo; summary of the method: as §3
# Plasma [38] = experiment: Biodistribution in Sprague-Dawley rat plasma at 300 umol/kg, sc after 4 hrs; assay type: ADME, organism-based; conditions: in vivo
# Plasma [39] = experiment: Biodistribution in Sprague-Dawley rat plasma at 300 umol/kg, po after 4 hrs; assay type: ADME, organism-based; conditions: in vivo; summary of the method: as §3
# Rattus norvegicus [40] = experiment: Toxicity in non-iron-overloaded Sprague-Dawley rat assessed as survival at 63.3 umol/kg/day, po after 30 days by non-renal perfusion protocol; conditions: in vivo, 720 h
compound,measurement,setting,value
COCCOCCOCCOc1ccc(C2=N[C@@](C)(C(=O)O)CS2)c(O)c1,Activity,Rattus norvegicus [1],5.5%
same,Activity,Rattus norvegicus [2],11.2%
same,Activity,Rattus norvegicus [3],21.7%
same,Activity,Rattus norvegicus [4],>95%
same,Activity,Rattus norvegicus [5],>95%
same,Activity,Rattus norvegicus [6],>95%
same,Activity,Rattus norvegicus [7],8.7%
same,Activity,Sapajus apella [8],25.4%
same,Activity,Sapajus apella [9],30.4%
same,Activity,Rattus norvegicus [10],Non-toxic
same,Activity,Rattus norvegicus [11],Non-toxic
same,Drug uptake,Liver [12],339 nmol/g
same,Drug uptake,Liver [13],159 nmol/g
same,Drug uptake,Liver [14],132 nmol/g
same,Drug uptake,Liver [15],144 nmol/g
same,Drug uptake,Liver [16],67 nmol/g
same,Drug uptake,Liver [17],35 nmol/g
same,Drug uptake,Kidney [18],252 nmol/g
same,Drug uptake,Kidney [19],114 nmol/g
same,Drug uptake,Kidney [20],41 nmol/g
same,Drug uptake,Kidney [21],69 nmol/g
same,Drug uptake,Kidney [22],34 nmol/g
same,Drug uptake,Kidney [23],10 nmol/g
same,Drug uptake,Heart [24],35 nmol/g
same,Drug uptake,Heart [25],17 nmol/g
same,Drug uptake,Heart [26],9 nmol/g
same,Drug uptake,Heart [27],9 nmol/g
same,Drug uptake,Heart [28],5 nmol/g
same,Drug uptake,Pancreas [29],30 nmol/g
same,Drug uptake,Pancreas [30],25 nmol/g
same,Drug uptake,Pancreas [31],30 nmol/g
same,Drug uptake,Pancreas [32],9 nmol/g
same,Drug uptake,Pancreas [33],13 nmol/g
same,Drug uptake,Plasma [34],140 nmol/g
same,Drug uptake,Plasma [35],64 nmol/g
same,Drug uptake,Plasma [36],16 nmol/g
same,Drug uptake,Plasma [37],32 nmol/g
same,Drug uptake,Plasma [38],5 nmol/g
same,Drug uptake,Plasma [39],2 nmol/g
same,Activity,Rattus norvegicus [40],Non-toxic
